Laboratory results as given in ChEMBL document CHEMBL3751702, “Comprehensive Analysis of Structure-Activity Relationships of α-Ketoheterocycles as sn-1-Diacylglycerol Lipase α Inhibitors” (J Med Chem, 2015).

Each compound was assayed against T1, Diacylglycerol lipase-alpha (Homo sapiens, UniProt Q9Y4D2) (assay: Inhibition of full-length human DAGLalpha expressed in HEK293T cell membranes using para-nitrophenylbutyrate by colorimetric assay). Settings: not given.
T1 sequence (Q9Y4D2 whole entry): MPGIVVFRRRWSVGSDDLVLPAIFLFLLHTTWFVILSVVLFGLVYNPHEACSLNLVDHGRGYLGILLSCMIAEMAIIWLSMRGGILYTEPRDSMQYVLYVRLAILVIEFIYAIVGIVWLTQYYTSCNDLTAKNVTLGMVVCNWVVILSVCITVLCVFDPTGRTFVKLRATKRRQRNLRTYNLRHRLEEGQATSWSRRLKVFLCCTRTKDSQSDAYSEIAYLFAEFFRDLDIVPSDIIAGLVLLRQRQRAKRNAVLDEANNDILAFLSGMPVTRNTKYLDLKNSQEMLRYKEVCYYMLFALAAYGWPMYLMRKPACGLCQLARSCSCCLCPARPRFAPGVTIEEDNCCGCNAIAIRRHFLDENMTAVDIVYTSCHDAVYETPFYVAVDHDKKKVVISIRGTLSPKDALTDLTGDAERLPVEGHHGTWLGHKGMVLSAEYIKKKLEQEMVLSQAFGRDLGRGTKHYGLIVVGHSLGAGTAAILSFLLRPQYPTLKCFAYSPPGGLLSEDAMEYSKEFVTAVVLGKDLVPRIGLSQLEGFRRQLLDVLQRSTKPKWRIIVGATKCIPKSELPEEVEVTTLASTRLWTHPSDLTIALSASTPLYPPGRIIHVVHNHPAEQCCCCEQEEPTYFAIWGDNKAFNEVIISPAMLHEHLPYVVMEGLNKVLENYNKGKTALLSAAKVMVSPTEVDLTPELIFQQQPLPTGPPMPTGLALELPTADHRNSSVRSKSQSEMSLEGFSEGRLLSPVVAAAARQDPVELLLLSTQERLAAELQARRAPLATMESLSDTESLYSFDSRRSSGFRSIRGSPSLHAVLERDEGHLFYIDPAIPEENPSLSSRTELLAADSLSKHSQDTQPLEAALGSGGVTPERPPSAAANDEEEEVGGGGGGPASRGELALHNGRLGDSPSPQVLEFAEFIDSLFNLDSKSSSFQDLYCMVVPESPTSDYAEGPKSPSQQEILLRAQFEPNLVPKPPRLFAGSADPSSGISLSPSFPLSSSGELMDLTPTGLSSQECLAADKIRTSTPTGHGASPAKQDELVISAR
Assay type: cell-based, HEK-293T
In short: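 Membranes from HEK293T cells transiently transfected with full-length human DAGL-α (pcDNA3.1; PEI transfection, harvested at 72 h), diluted to 0.05 μg/μL final protein in 50 mM HEPES pH 7.2. Screen at 10 μM in duplicate; dose response by 10-fold serial dilution.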

| SMILES | IC50 |
| --- | --- |
| O=C(CCCCCCc1ccccc1)c1ncc(-c2ccccc2)o1 | > 10 µM |
| CCCCCCCCCCCCCCCC(=O)c1nc2ncccc2o1 | 0.0646 µM |
| CCCCCCCCCCCCCC(=O)c1nc2ncccc2o1 | 0.0741 µM |
| CCCCCCCCCC(=O)c1nc2ncccc2o1 | 0.0741 µM |
| CCCCCC(=O)c1nc2ncccc2o1 | > 10 µM |
| CC(=O)c1nc2ncccc2o1 | > 10 µM |
| CN(C)C(=O)c1cnc(C(=O)CCCCCCc2ccccc2)o1 | > 10 µM |
| CC(=O)c1cnc(C(=O)CCCCCCc2ccccc2)o1 | > 10 µM |
| CNC(=O)c1cnc(C(=O)CCCCCCc2ccccc2)o1 | > 10 µM |
| COc1ccc(-c2cnc(C(=O)CCCCCCc3ccccc3)o2)cc1 | > 10 µM |
| O=C(CCCCCCc1ccccc1)c1ncc(-c2ccc(C(=O)C(F)(F)F)cc2)o1 | > 10 µM |
| Cc1ccc(-c2cnc(C(=O)CCCCCCc3ccccc3)o2)nc1 | > 10 µM |
| O=C(CCCCCCc1ccccc1)c1ncc(C(=O)C(F)(F)F)o1 | 1.82 µM |
| O=Cc1cnc(C(=O)CCCCCCc2ccccc2)o1 | > 10 µM |
| N#Cc1cnc(C(=O)CCCCCCc2ccccc2)o1 | > 10 µM |
| COC(=O)c1cnc(C(=O)CCCCCCc2ccccc2)o1 | > 10 µM |
| O=C(CCCCCCc1ccccc1)c1ncc(-c2ccc(F)cc2)o1 | > 10 µM |
| O=C(CCCCCCc1ccccc1)c1ncc(-c2ccccc2F)o1 | > 10 µM |
| CCCCCCCC(=O)c1nc2ncccc2o1 | 0.631 µM |
| CCCCCCCCCCCC(=O)c1nc2ncccc2o1 | 0.0309 µM |
| O=C(CCCc1ccccc1)c1nc2ncccc2o1 | 2.24 µM |
| CCCCCCCC/C=C\CCCCCCCC(=O)c1nc2ncccc2o1 | 0.0263 µM |
| O=C(CCCCCCc1ccccc1)c1ncc(C(F)(F)F)o1 | > 10 µM |
| CS(=O)(=O)c1cnc(C(=O)CCCCCCc2ccccc2)o1 | > 10 µM |
| CC(C)(C)C(=O)c1coc(C(=O)CCCCCCc2ccccc2)n1 | 0.479 µM |
| O=C(CCCCCCc1ccccc1)c1nnc(-c2ccccc2)s1 | > 10 µM |

| SMILES | IC50 |
| --- | --- |
| O=C(CCCCCCc1ccccc1)c1ncc(-c2ccc(C(F)(F)F)cn2)o1 | > 10 µM |
| CS(=O)(=O)c1coc(C(=O)CCCCCCc2ccccc2)n1 | 0.389 µM |
| O=C(CCCCCCc1ccccc1)c1nnc(-c2ccccc2)[nH]1 | > 10 µM |
| C=CCCCCCCCC(=O)c1nc2ncccc2o1 | 0.55 µM |
| COc1cnc(C(=O)CCCCCCc2ccccc2)o1 | > 10 µM |
| O=C(CCc1ccccc1)c1nc2ncccc2o1 | 18.2 µM |
| COc1ccc(-c2cnc(C(=O)CCCCCCc3ccccc3)o2)nc1 | > 10 µM |
| O=C(CCCCCCc1ccccc1)c1ncc(-c2cccc(F)c2)o1 | > 10 µM |
| CCCCC(=O)c1nc2ncccc2o1 | > 10 µM |
| O=C(CCCCCCc1ccccc1)c1nc(-c2ccccc2)co1 | 8.71 µM |
| CNC(=O)c1coc(C(=O)CCCCCCc2ccccc2)n1 | > 10 µM |
| O=C(CCCCCCc1ccccc1)c1nc(C(=O)C(F)(F)F)co1 | 0.123 µM |
| COC(=O)c1coc(C(=O)CCCCCCc2ccccc2)n1 | 0.631 µM |
| CC(=O)c1coc(C(=O)CCCCCCc2ccccc2)n1 | 0.123 µM |
| O=C(CCCCCCc1ccccc1)c1nc(C(F)(F)F)co1 | 0.214 µM |
| CN(C)C(=O)c1coc(C(=O)CCCCCCc2ccccc2)n1 | 3.39 µM |
| O=C(CCCCc1ccccc1)c1nc2ncccc2o1 | 0.204 µM |
| O=C(O)c1cccc(-c2noc(C(=O)CCCCCCc3ccccc3)n2)n1 | > 10 µM |
| COC(=O)c1nc(C(=O)CCCCCCc2ccccc2)no1 | > 10 µM |
| COC(=O)c1nnc(C(=O)CCCCCCc2ccccc2)[nH]1 | > 10 µM |
| N#Cc1cccc(-c2noc(C(=O)CCCCCCc3ccccc3)n2)n1 | 1.05 µM |
| O=C(CCCCCCc1ccccc1)c1ccc(-c2ccccn2)nn1 | > 10 µM |
| O=C(CCCCCCc1ccccc1)c1ccc(-c2cccs2)nn1 | > 10 µM |
| O=C(CCCCCCc1ccccc1)c1nc(-c2cccc(I)n2)no1 | > 10 µM |
| COC(=O)c1cccc(-c2noc(C(=O)CCCCCCc3ccccc3)n2)n1 | > 10 µM |
| O=C(CCCCCCc1ccccc1)c1nc(-c2ccncc2)co1 | > 10 µM |

The remaining lines, values ahead:

| IC50 | SMILES |
| --- | --- |
| > 10 µM | O=C(CCCCCCc1ccccc1)c1nnc(-c2ccccc2)o1 |
| > 10 µM | O=C(CCCCCCc1ccccc1)c1nnc(-c2ccccn2)o1 |
| 0.0468 µM | O=C(CCCCCCCc1ccccc1)c1nc2ncccc2o1 |
| > 10 µM | O=C(CCCCCCc1ccccc1)c1nnc(-c2ccncc2)o1 |
| 0.00363 µM | O=C(CCCCCCCCc1ccccc1)c1nc2ncccc2o1 |
| > 10 µM | CSc1cnc(C(=O)CCCCCCc2ccccc2)o1 |
| > 10 µM | O=C(CCCCCCc1ccccc1)c1ncco1 |
| > 10 µM | O=C(CCCCCCc1ccccc1)c1ncc(Cl)o1 |
| > 10 µM | Cc1cnc(C(=O)CCCCCCc2ccccc2)o1 |
| > 10 µM | O=C(CCCCCCc1ccccc1)c1nnc(-c2cccnc2)o1 |
| 0.525 µM | O=C(CCCCCCc1ccccc1)c1nc2ncccc2o1 |
| > 10 µM | O=C(CCCCCCc1ccccc1)c1ncc(Br)o1 |
| > 10 µM | O=C(CCCCCCc1ccccc1)c1nnc(-c2ccco2)o1 |
| > 10 µM | O=C(CCCCCCc1ccccc1)c1nc(Br)co1 |
| > 10 µM | O=C(CCCCCCc1ccccc1)c1ncno1 |
| > 10 µM | Cn1nnnc1C(=O)CCCCCCc1ccccc1 |
| > 10 µM | O=C(CCCCCCc1ccccc1)c1cccnn1 |
| > 10 µM | O=C(CCCCCCc1ccccc1)c1nnn[nH]1 |
| 1.51 µM | O=Cc1coc(C(=O)CCCCCCc2ccccc2)n1 |
| > 10 µM | CSc1coc(C(=O)CCCCCCc2ccccc2)n1 |
| > 10 µM | O=C(CCCCCCc1ccccc1)c1nc(-c2ccccn2)co1 |
| 2.34 µM | O=C(CCCCCCc1ccccc1)c1nc(I)co1 |

| IC50 | SMILES |
| --- | --- |
| > 10 µM | Cc1coc(C(=O)CCCCCCc2ccccc2)n1 |
| 0.575 µM | N#Cc1coc(C(=O)CCCCCCc2ccccc2)n1 |
| 2.4 µM | O=C(CCCCCCc1ccccc1)c1nc(Cl)co1 |
| 1.95 µM | O=C(CCCCCCc1ccccc1)c1nc(-c2cccs2)no1 |
| > 10 µM | Cn1nnc(C(=O)CCCCCCc2ccccc2)n1 |
| > 10 µM | O=C(CCCCCCc1ccccc1)c1nnn(-c2ccccn2)n1 |
| 2.69 µM | O=C(CCCCCCc1ccccc1)c1nnco1 |
| > 10 µM | O=C(CCCCCCc1ccccc1)c1nnn(-c2ccco2)n1 |
| > 10 µM | O=C(CCCCCCc1ccccc1)c1noc(-c2ccccn2)n1 |
| > 10 µM | O=C(CCCCCCc1ccccc1)c1noc(-c2cccs2)n1 |
| 2.75 µM | O=C(CCCCCCc1ccccc1)c1nc(-c2ccccn2)no1 |
| 0.933 µM | O=C(CCCCCCc1ccccc1)c1nc(-c2ccco2)no1 |
| > 10 µM | O=C(CCCCCCc1ccccc1)c1nnc(-c2ccco2)[nH]1 |
| > 10 µM | O=C(CCCCCCc1ccccc1)c1nnc(-c2cccs2)[nH]1 |
| > 10 µM | O=C(CCCCCCc1ccccc1)c1nnc[nH]1 |
| > 10 µM | O=C(CCCCCCc1ccccc1)c1ccc(-c2ccco2)nn1 |
| > 10 µM | O=C(CCCCCCc1ccccc1)c1noc(-c2ccco2)n1 |
| > 10 µM | O=C(CCCCCCc1ccccc1)c1nnn(-c2cccs2)n1 |
| > 10 µM | O=C(CCCCCCc1ccccc1)c1nnc(-c2ccccn2)[nH]1 |
| > 10 µM | O=C(CCCCCCc1ccccc1)c1nc(-c2cccc(Cl)n2)no1 |
| 2.04 µM | O=C(CCCCCCc1ccccc1)c1nc(-c2cccc(Br)n2)no1 |
| > 10 µM | COc1coc(C(=O)CCCCCCc2ccccc2)n1 |

Same assay, conditions: hek-293t

| SMILES | pIC50 |
| --- | --- |
| O=C(CCCCCCc1ccccc1)c1nnn[nH]1 | < 5 |
